Reference: ChEMBL document CHEMBL5154717, “Identification of thiophene-benzenesulfonamide derivatives for the treatment of multidrug-resistant tuberculosis” (Eur J Med Chem, 2022)
pIC50: −log10 of the molar value. Values after ≈ are worked out from the molar mass of the structure shown.

Assays:
[1] = system: Mycobacterium tuberculosis; experiment: Antimycobacterial activity against Mycobacterium tuberculosis 13946 clinical isolate measured by MABA assay; format: functional
In short: (§1)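 Microplate Alamar Blue assay against replicating M. tuberculosis H37Rv or clinical isolates. MIC is the lowest concentration giving ≥90% reduction in fluorescence relative to the mean of replicate bacterium-only controls.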

[2] = system: Mycobacterium tuberculosis; experiment: Antimycobacterial activity against Mycobacterium tuberculosis H37Rv measured by MABA assay; format: functional; in short: as §1
J774.A1 [3] = experiment: Antimycobacterial activity against Mycobacterium tuberculosis H37Rv infected in mouse J774.A1 cells assessed as change in log10 CFU at 5 ug/ml; format: functional; conditions: dose 5 µg/ml
In short: (§2)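 Mouse J774A.1 macrophages infected with M. tuberculosis H37Rv, test compound at final 10 or 5 µg/mL. Read-out is intracellular log10 CFU; Δlog10 CFU = untreated minus treated. Triplicates in at least three separate experiments.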

[4] = system: Mycobacterium tuberculosis; experiment: Antimycobacterial activity against Mycobacterium tuberculosis 14862 clinical isolate measured by MABA assay; format: functional; in short: as §1
[5] = Metabolic stability in human hepatocytes assessed as half-life at 1 uM measured by LC-MS/MS analysis; format: ADME, cell-based, Hepatocyte
In short: (§3)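 Compound at 1 µM with hepatocytes at 1 million cells/mL final; human hepatocytes are mixed donor, mouse are male. Incubated at 37 °C in CO2 at ~100 rpm. Sampled at 0, 15, 30, 60, 90 and 120 min, quenched in ice-cold ACN/MeOH with internal standard. Parent remaining measured by LC-MS/MS.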

[6] = Cytotoxicity against human HepG2 cells measured by MTT assay; format: toxicity, cell-based
In short: (§4)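 Vero, HepG2 and mouse J774A.1 cells grown in RPMI 1640 with 10% FBS. MTT read-out in 96-well format.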

[7] = Cytotoxicity against mouse J774.A1 cells measured by MTT assay; format: toxicity, cell-based; in short: as §4
[8] = Cytotoxicity against African green monkey Vero cells measured by MTT assay; format: toxicity, cell-based; conditions: African green monkey (Chlorocebus sabaeus); in short: as §4
[9] = Metabolic stability in mouse hepatocytes assessed as compound remaining at 1 uM measured by LC-MS/MS analysis; format: ADME, cell-based, Hepatocyte; conditions: read-out: Stability; in short: as §3
[10] = Metabolic stability in human hepatocytes assessed as compound remaining at 1 uM measured by LC-MS/MS analysis; format: ADME, cell-based, Hepatocyte; conditions: read-out: Stability; in short: as §3
[11] = Selectivity index, Ratio of IC50 for Vero cells over MIC for Mycobacterium tuberculosis H37Rv; format: toxicity; conditions: monkey
[12] = Metabolic stability in mouse hepatocytes assessed as half-life at 1 uM measured by LC-MS/MS analysis; format: ADME, cell-based, Hepatocyte; in short: as §3
[13] = biological target: Voltage-gated inwardly rectifying potassium channel KCNH2 (Homo sapiens, UniProt Q12809); experiment: Inhibition of hERG; format: toxicity
In short: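 Electrophysiological recording of hERG current at 30, 10, 3.0, 1.0 and 0.3 µM, run in duplicate for IC50.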

[14] = Toxicity in BALB/c mouse infected with Mycobacterium tuberculosis H37Rv assessed as body weight at 25 mg/kg, po administered 5 times a week from day 10 to 30; format: organism-based; conditions: in vivo
In short: (§5)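 Female SPF BALB/c mice, 18–20 g, 6 per group, aerosol-infected with M. tuberculosis H37Rv to deposit 50–100 bacilli per lung. Oral gavage in 0.5% CMC at 25 or 100 mg/kg, 5 days/week from day 10 to day 30; controls get vehicle. Lungs harvested the next day and plated on 7H11 for 3 weeks at 37 °C. Mean log10 CFU compared by Student's t test.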

[15] = system: Mycobacterium tuberculosis; experiment: Antimycobacterial activity against Mycobacterium tuberculosis H37Rv infected in BALB/c mouse assessed as reduction in log10 CFU in lungs at 25 mg/kg, po administered 5 times a week from day 10 to 30; format: functional; in short: as §5
[16] = Toxicity in BALB/c mouse infected with Mycobacterium tuberculosis H37Rv assessed as body weight at 100 mg/kg, po administered 5 times a week from day 10 to 30; format: organism-based; conditions: in vivo; in short: as §5
[17] = system: Mycobacterium tuberculosis; experiment: Antimycobacterial activity against Mycobacterium tuberculosis H37Rv infected in BALB/c mouse assessed as reduction in log10 CFU in lungs at 100 mg/kg, po administered 5 times a week from day 10 to 30; format: functional; in short: as §5
J774.A1 [18] = experiment: Antimycobacterial activity against Mycobacterium tuberculosis H37Rv infected in mouse J774.A1 cells assessed as change in log10 CFU at 10 ug/ml; format: functional; conditions: dose 10 µg/ml; in short: as §2
[19] = biological target: T1, Decaprenylphosphoryl-beta-D-ribose oxidase (Mycobacterium tuberculosis (strain ATCC 25618 / H37Rv), UniProt P9WJF1); experiment: Inhibition of recombinant Mycobacterium tuberculosis DprE1 measured by resazurin dye based assay
T1 sequence (P9WJF1 whole entry): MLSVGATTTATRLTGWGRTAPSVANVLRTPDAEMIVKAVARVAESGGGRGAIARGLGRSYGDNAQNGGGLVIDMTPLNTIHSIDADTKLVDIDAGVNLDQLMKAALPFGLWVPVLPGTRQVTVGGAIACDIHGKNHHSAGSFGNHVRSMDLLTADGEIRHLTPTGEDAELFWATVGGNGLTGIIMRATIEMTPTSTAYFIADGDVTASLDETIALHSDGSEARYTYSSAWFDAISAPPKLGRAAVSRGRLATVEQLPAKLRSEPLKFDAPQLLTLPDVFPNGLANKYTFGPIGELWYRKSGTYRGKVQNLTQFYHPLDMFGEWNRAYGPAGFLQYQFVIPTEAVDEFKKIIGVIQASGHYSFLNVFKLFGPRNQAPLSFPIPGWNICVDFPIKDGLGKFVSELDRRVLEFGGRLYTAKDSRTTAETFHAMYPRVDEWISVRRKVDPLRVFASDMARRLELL
In short: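 Resazurin-coupled fluorescence assay at 30 °C. Buffer: 50 mM HEPES pH 7.5, 100 mM NaCl, 1.5% DMSO, 100 µM Tween-20, 50 µM resazurin, 2 µM FAD. DprE1 at 1 µM with 1 mM FPR across inhibitor concentrations. Resorufin read at ex 530/em 595 nm. IC50 from initial velocities plotted against inhibitor concentration.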

Chain of Voltage-gated inwardly rectifying potassium channel KCNH2 (Q12809 whole entry): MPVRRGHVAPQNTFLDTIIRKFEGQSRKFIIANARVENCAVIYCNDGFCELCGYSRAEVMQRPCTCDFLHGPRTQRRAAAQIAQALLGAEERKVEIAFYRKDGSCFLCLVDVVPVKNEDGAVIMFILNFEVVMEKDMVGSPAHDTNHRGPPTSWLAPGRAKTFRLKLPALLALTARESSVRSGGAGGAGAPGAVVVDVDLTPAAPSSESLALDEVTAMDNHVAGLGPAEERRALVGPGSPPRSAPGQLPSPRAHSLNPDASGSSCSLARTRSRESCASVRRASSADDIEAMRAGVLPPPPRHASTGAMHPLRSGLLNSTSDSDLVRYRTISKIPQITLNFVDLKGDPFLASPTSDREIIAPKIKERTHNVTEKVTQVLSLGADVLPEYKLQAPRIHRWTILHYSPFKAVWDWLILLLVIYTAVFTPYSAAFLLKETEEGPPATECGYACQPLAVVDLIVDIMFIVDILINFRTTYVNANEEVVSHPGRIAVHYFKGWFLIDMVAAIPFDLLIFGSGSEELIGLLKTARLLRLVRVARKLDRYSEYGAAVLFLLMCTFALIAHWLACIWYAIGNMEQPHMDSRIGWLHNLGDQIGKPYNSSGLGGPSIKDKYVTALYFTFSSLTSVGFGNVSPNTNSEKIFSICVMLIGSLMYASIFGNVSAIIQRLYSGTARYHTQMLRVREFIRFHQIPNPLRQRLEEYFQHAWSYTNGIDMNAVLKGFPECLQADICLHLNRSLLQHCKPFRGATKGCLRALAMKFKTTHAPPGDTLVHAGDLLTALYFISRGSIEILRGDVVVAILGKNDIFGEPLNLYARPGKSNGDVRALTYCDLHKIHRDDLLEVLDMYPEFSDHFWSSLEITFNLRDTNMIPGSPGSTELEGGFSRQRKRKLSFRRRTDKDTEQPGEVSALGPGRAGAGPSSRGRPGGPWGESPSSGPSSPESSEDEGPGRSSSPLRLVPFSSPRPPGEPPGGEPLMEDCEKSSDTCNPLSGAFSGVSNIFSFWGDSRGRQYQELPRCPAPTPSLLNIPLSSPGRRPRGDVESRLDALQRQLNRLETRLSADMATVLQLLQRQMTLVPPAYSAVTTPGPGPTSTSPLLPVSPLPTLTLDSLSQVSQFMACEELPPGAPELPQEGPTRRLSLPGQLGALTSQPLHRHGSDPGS

Structure (SMILES) | MIC [1] [µg/mL] | MIC [2] [µg/mL] | MIC [4] [µg/mL] | IC50 [8] [µg/mL] | selectivity ratio [11] | other results
CO[C@H]1/C=C/O[C@@]2(C)Oc3c(C)c(O)c4c(O)c(c(/C=N/N5CCN(C)CC5)c(O)c4c3C2=O)NC(=O)/C(C)=C\C=C\[C@H](C)[C@H](O)[C@@H](C)[C@@H](O)[C@@H](C)[C@H](OC(C)=O)[C@@H]1C [RIFAMPIN] | > 10 | 0.015 (≈ 0.0182 µM) | 9.24 (≈ 11.2 µM) | – | – | Activity (J774.A1 [3]): 1.03 deltalog10CFU
CCOC(=O)NC(=O)c1ccsc1NC(=O)c1ccc(S(=O)(=O)N2CCCCC2)cc1 | < 0.016 | 0.03 (≈ 0.0644 µM) | < 0.016 | 18.6 (≈ 39.9 µM) | 619 | half-life at 1 µM [5]: 29.9 min; IC50 [6]: 38.8 µg/mL (≈ 83.3 µM); IC50 [7]: 34.3 µg/mL (≈ 73.7 µM); remaining at 1 µM [9]: 66.3%; remaining at 1 µM [10]: 49.8%; half-life at 1 µM [12]: 50.6 min
Cc1ccnc(NC(=O)c2ccsc2NC(=O)c2ccc(S(=O)(=O)N3CCCCC3)cc2)n1 | – | 0.24 (≈ 0.494 µM) | – | 32.8 (≈ 67.5 µM) | 137 | half-life at 1 µM [5]: 23.4 min; remaining at 1 µM [9]: 7.3%; remaining at 1 µM [10]: 41.2%; pIC50 [13]: 5.77; half-life at 1 µM [12]: 7.9 min
CCOC(=O)NC(=O)c1ccsc1NC(=O)c1ccc(S(=O)(=O)N2CCC2)cc1 | 0.06 (≈ 0.137 µM) | 0.049 (≈ 0.112 µM) | 0.062 (≈ 0.142 µM) | > 64 | > 1310 | –
NNC(=O)c1ccncc1 [ISONIAZID] | 2.46 (≈ 17.9 µM) | 0.019 (≈ 0.139 µM) | > 10 | – | – | Activity [14]: 20.9 g; Activity [15]: 1.76 log10CFU
C[C@H]1COc2c(N3CCN(C)CC3)c(F)cc3c(=O)c(C(=O)O)cn1c23.C[C@H]1COc2c(N3CCN(C)CC3)c(F)cc3c(=O)c(C(=O)O)cn1c23.O [LEVOFLOXACIN] | 1.94 | 0.33 | 1.87 | – | – | –
CN[C@@H]1[C@H](O[C@H]2[C@H](O[C@H]3[C@H](O)[C@@H](O)[C@H](N=C(N)N)[C@@H](O)[C@@H]3N=C(N)N)O[C@@H](C)[C@]2(O)C=O)O[C@@H](CO)[C@H](O)[C@H]1O [STREPTOMYCIN] | > 2 | 0.49 (≈ 0.843 µM) | > 2 | – | – | –
CCOC(=O)NC(=O)c1ccsc1NC(=O)c1ccc(S(=O)(=O)Nc2ccc(F)cc2)cc1 | – | 0.98 (≈ 1.99 µM) | – | 20.5 (≈ 41.8 µM) | 21 | –
CCOC(=O)NC(=O)c1ccsc1NC(=O)c1ccc(S(=O)(=O)N2CCCC2)cc1 | 0.057 (≈ 0.126 µM) | < 0.016 | 0.03 (≈ 0.0664 µM) | 58.2 (≈ 129 µM) | > 3640 | Activity (J774.A1 [3]): 1.19 deltalog10CFU; half-life at 1 µM [5]: 24 min; IC50 [6]: 62.9 µg/mL (≈ 139 µM); IC50 [7]: > 64 µg/mL; Activity [16]: 20.94 g; Activity [17]: 4.81 log10CFU; remaining at 1 µM [9]: 49.7%; remaining at 1 µM [10]: 42%; pIC50 [13]: < 4.52; Activity (J774.A1 [18]): 1.29 deltalog10CFU; half-life at 1 µM [12]: 29.7 min
COC(=O)NC(=O)c1ccsc1NC(=O)c1ccc(S(=O)(=O)N2CCC(OC)CC2)cc1 | 0.25 (≈ 0.519 µM) | 0.03 (≈ 0.0623 µM) | 0.44 (≈ 0.914 µM) | 18 (≈ 37.4 µM) | 601 | IC50 [6]: 46.1 µg/mL (≈ 95.7 µM); IC50 [7]: 54.9 µg/mL (≈ 114 µM); pIC50 [13]: 5.05
CCOC(=O)NC(=O)c1ccsc1NC(=O)c1ccc(S(=O)(=O)N2CCCCCC2)cc1 | – | 0.024 (≈ 0.05 µM) | – | 3.42 (≈ 7.13 µM) | 143 | –
COC(=O)NC(=O)c1ccsc1NC(=O)c1ccc(S(=O)(=O)N2CCC(C)CC2)cc1 | – | 0.23 (≈ 0.494 µM) | – | 9.13 (≈ 19.6 µM) | 40 | –
COC(=O)NC(=O)c1ccsc1NC(=O)c1ccc(S(=O)(=O)N2CCCCC2)cc1 | 0.48 (≈ 1.06 µM) | 0.24 (≈ 0.532 µM) | 0.51 (≈ 1.13 µM) | 3.62 (≈ 8.02 µM) | 15 | half-life at 1 µM [5]: 4.6 min; IC50 [6]: 36.8 µg/mL (≈ 81.5 µM); IC50 [7]: 36.9 µg/mL (≈ 81.7 µM); pIC50 [19]: 6.65; remaining at 1 µM [9]: 22.7%; remaining at 1 µM [10]: 1%; pIC50 [13]: 5.48; half-life at 1 µM [12]: 14 min
CC(C)OC(=O)NC(=O)c1ccsc1NC(=O)c1ccc(S(=O)(=O)N2CCOCC2)cc1 | – | 0.45 (≈ 0.934 µM) | – | 13.1 (≈ 27.3 µM) | 29 | –
COC(=O)NC(=O)c1ccsc1NC(=O)c1ccc(S(=O)(=O)N2CCCC2)cc1 | – | 0.1 (≈ 0.229 µM) | – | 39.4 (≈ 90.2 µM) | 395 | –
COC(=O)NC(=O)c1ccsc1NC(=O)c1ccc(S(=O)(=O)N(C)C)cc1 | – | 1.19 (≈ 2.89 µM) | – | 16.2 (≈ 39.3 µM) | 14 | –
